E-sel inducer: E-selectin induction in HUVECs, primary screen, imaging, HUVEC, immunofluorescence imaging, single point; P16581; normalized: neutral wells 0, TNF-alpha wells 100; activation, % at 7.58 µM; 0.37% of 260,000 active; AID 686992, 2013;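 active = mean E-selectin-positive cell signal at least 10% of the positive control, reached in at least 60% of replicates, without over 20% cell loss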
Target sequence (P16581 whole entry, looked up): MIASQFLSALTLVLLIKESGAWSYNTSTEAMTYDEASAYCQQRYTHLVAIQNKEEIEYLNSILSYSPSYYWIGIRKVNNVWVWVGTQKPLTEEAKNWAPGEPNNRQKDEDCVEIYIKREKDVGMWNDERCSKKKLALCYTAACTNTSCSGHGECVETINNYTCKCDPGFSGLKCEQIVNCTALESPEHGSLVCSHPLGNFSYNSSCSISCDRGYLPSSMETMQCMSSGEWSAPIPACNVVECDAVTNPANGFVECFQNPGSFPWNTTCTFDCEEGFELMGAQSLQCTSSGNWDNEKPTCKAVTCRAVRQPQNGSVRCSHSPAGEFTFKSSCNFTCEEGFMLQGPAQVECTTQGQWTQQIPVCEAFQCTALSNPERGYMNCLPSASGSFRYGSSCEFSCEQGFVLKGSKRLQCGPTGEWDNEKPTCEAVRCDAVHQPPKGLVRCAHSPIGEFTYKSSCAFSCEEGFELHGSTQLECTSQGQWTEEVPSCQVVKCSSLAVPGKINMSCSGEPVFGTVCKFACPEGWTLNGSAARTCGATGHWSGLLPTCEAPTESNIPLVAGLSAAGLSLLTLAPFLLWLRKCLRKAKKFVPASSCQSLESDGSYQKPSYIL
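Assay system: HUVEC, human umbilical vein endothelial cells / Amount: 3,000 HUVEC/well / Controls: TNF-alpha positive control, DMSO neutral control / Compound dosing: single concentration / Medium: EGM-2 over gelatin coat / Evaluation: percent E-selectin-positive cells / Signal: immunofluorescence imaging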
* = called active by the depositor. The full list was thinned out, with hits kept by preference.

SMILES	E-sel inducer
COc1ccc(S(=O)(=O)N(C)C[C@@H]2Oc3ccc(NC(=O)c4ccncc4)cc3C(=O)N([C@@H](C)CO)C[C@@H]2C)cc1	37*
CCS(=O)(=O)Nc1ccc2c(c1)C(=O)N(C)[C@H]1CC[C@H](CC(=O)N[C@@H]3CCN(Cc4ccccc4)C3)O[C@@H]1CO2	0
CC(C)NC(=O)Nc1ccc2c(c1)C(=O)N([C@@H](C)CO)C[C@H](C)[C@H](CN(C)Cc1ccc(C(F)(F)F)cc1)O2	51*
COc1ccc(S(=O)(=O)Nc2ccc3c(c2)C(=O)N([C@H](C)CO)C[C@@H](C)[C@@H](CN(C)Cc2ccc(C(=O)Nc4ccccc4N)cc2)O3)cc1	2
CCCC(=O)N1CCC2(CC1)CN(Cc1cccnc1)[C@H](CO)c1[nH]c3cc(OC)ccc3c12	1
C[C@H]1CN([C@@H](C)CO)C(=O)c2cc(NS(=O)(=O)c3cccs3)ccc2O[C@@H]1CN(C)S(C)(=O)=O	-2
COc1ccc(S(=O)(=O)Nc2cccc3c2O[C@H](CN(C)C(=O)Nc2c(C)noc2C)[C@@H](C)CN([C@@H](C)CO)C3=O)cc1	32*
CS(=O)(=O)Nc1ccc(-c2nnc3n2CCCCC3)cc1	0
O=C(Nc1ccccc1)[C@H]1[C@H](CO)[C@H]2Cn3c(ccc(C4=CCCCC4)c3=O)[C@H]2N1Cc1ccccn1	-2
O=C(NC(=S)Nc1ccccc1C(=O)O)c1cncc(Br)c1	1
C[C@H](CO)N1C[C@H](C)[C@H](CN(C)S(C)(=O)=O)OCCCC[C@H](C)Oc2ccc(NS(=O)(=O)c3ccc(F)cc3)cc2C1=O	0
C[C@@H]1CN([C@H](C)CO)C(=O)c2cccc(NC(=O)Nc3ccccc3)c2O[C@H]1CN(C)C(=O)Nc1cccc2ccccc12	3
C[C@@H]1CN([C@H](C)CO)C(=O)c2cc(NC(=O)Cc3ccccc3)ccc2O[C@H]1CN(C)C(=O)NC1CCCCC1	71*
Cc1ccc(S(=O)(=O)Nc2ccc3c(c2)C(=O)N([C@H](C)CO)C[C@H](C)[C@H](CN(C)Cc2ccc(-c4ccccc4)cc2)O3)cc1	-13
CCC(=O)N(C)C[C@H]1Oc2ncc(Br)cc2C(=O)N([C@H](C)CO)C[C@@H]1C	0
CCC(=O)N(C)C[C@H]1Oc2ncc(Br)cc2C(=O)N([C@H](C)CO)C[C@H]1C	0
COc1ccc(-c2nc(NC(=O)Cn3cnnn3)sc2C)cc1	9
CCCNC(=O)N[C@@H]1CC[C@@H](CCn2cc(-c3cccc(F)c3)nn2)O[C@@H]1CO	0
CNC(=O)Nc1ccc2nc(C)oc2c1	0
C[C@H](CO)N1C[C@H](C)[C@H](CN(C)Cc2cccc(C(F)(F)F)c2)OCc2cn(nn2)CCCC1=O	0
O=C(CCc1ccccc1)NCC(=O)N/N=C/c1ccc2c(c1)OCO2	1
COc1ccc(-c2nnc3n2CCCCC3)cc1OC	35*
C[C@@H]1CN([C@@H](C)CO)S(=O)(=O)c2ccc(C#CC3CC3)cc2O[C@H]1CN(C)Cc1cncnc1	1
CO[C@H]1CN(C)C(=O)c2ccc(NC(=O)C3CCCC3)cc2OC[C@H](C)NC[C@H]1C	0
Cc1ccc(S(=O)(=O)Nc2ccc3c(c2)C(=O)N([C@H](C)CO)C[C@@H](C)[C@H](CN(C)Cc2ccc(-c4ccccc4)cc2)O3)cc1	157*
SMILES	E-sel inducer
CCOC(=O)C1(Cc2ccccc2C)CCCN(C(=O)c2cc(CC)nn2C)C1 (configuration not stated)	4
O=[N+]([O-])c1cc(S(=O)(=O)O)cc([N+](=O)[O-])c1NN(c1ccccc1)c1ccccc1	56*
Cc1ccc(S(=O)(=O)Nc2cc(-c3ccccc3)nn2C)cc1	0
CCC(=O)N(C)C[C@H]1Oc2ncc(-c3ccc(C#N)cc3)cc2C(=O)N([C@H](C)CO)C[C@@H]1C	0
COc1ccc(N(C(=O)c2ccco2)C(C(=O)NC2CCCC2)c2ccncc2)cc1 (configuration not stated)	0
C[C@@H]1CN([C@@H](C)CO)C(=O)c2cc(NS(=O)(=O)c3cn(C)cn3)ccc2O[C@H]1CN(C)Cc1ccncc1	-4
Cc1ccc(S(=O)(=O)Nc2cccc3c2O[C@@H](CN(C)C(=O)Nc2c(C)noc2C)[C@@H](C)CN([C@H](C)CO)C3=O)cc1	0
C[C@@H]1CN([C@@H](C)CO)C(=O)Cc2cc(NC(=O)Nc3ccc(F)cc3)ccc2O[C@@H]1CN(C)Cc1ccncc1	127*
O=C(Cc1ccccn1)N1CC(=O)N2[C@H](C1)[C@H](c1ccc(-c3ccc(F)cc3)cc1)[C@@H]2CO	0
O=C(Nc1ccc([N+](=O)[O-])cc1)N1CCCCCC1	0
C[C@H]1CN([C@@H](C)CO)C(=O)c2cc(NC(=O)c3ccncc3)ccc2O[C@@H]1CN(C)S(=O)(=O)c1ccc(F)cc1	7
C[C@H](CO)N1C[C@H](C)[C@H](CN(C)C(=O)Nc2ccccc2)Oc2ccc(NC(=O)c3ccncc3)cc2CC1=O	0
COc1ccc(S(=O)(=O)N(C)C[C@@H]2Oc3ccc(NC(=O)c4ccncc4)cc3CC(=O)N([C@@H](C)CO)C[C@@H]2C)cc1	-2
CCC(=O)Nc1ccc2c(c1)C(=O)N(C)C[C@H](OC)[C@H](C)CN(C(=O)c1cnccn1)[C@H](C)CO2	1
Cn1c2ccccc2c2cc(/C=N/NC(=O)c3cc(O)cc(O)c3)ccc21	74*
C[C@@H]1CN([C@@H](C)CO)C(=O)c2cc(NS(=O)(=O)c3ccccc3)ccc2O[C@H]1CN(C)Cc1ccc(-c2ccccc2)cc1	1
COCC(=O)N1CC2(C1)[C@H](c1ccc(-c3ccc(F)cc3)cc1)[C@@H](CO)N2C(=O)C1CC1	0
CCNC(=O)C[C@@H]1CC[C@@H]2[C@@H](COc3ccc(NC(=O)Nc4c(C)noc4C)cc3C(=O)N2C)O1	0
CCN(C(=O)C(C)OC(=O)C1C(C(=O)OC)=C(C)NC(C)=C1C(=O)OC)c1ccccc1 (configuration not stated)	0
COc1ccc(NC(=O)N2C[C@@H]3[C@H](c4ccccc42)[C@H](CO)N3C(=O)C2CCCC2)cc1	0
C[C@H](CO)N1C[C@H](C)[C@H](CN(C)C(=O)Nc2ccc3c(c2)OCO3)Oc2c(NS(=O)(=O)c3ccc(F)cc3)cccc2C1=O	3
C[C@@H]1CN([C@@H](C)CO)C(=O)c2cc(NC(=O)Cc3ccccc3)ccc2O[C@H]1CN(C)C(=O)NC1CCCCC1	-5
CCCN(C)C[C@H]1Oc2ncc(-c3cccnc3)cc2C(=O)N([C@H](C)CO)C[C@@H]1C	-1
O=C(N[C@H]1CC[C@@H](CCNS(=O)(=O)c2ccc(F)cc2)O[C@@H]1CO)C1CCC1	0
COc1ccc(Nc2n[nH]c(N)c2C(N)=O)cc1	28*
COc1ccc(N=NC2C(=O)N(c3ccccc3)N=C2C)cc1 (configuration not stated)	1
O=C(Nc1cccc(F)c1)N1CC(=O)N2[C@H](CO)[C@@H](c3ccc(-c4ccccc4F)cc3)[C@H]2C1	0
Cc1ccccc1C1c2[nH]c3ccccc3c2C[C@H]2C(=O)N(C3CC3)CC(=O)N12 (some centres not stated)	55*
O=C(NCc1ccc(F)cc1)[C@H]1[C@H](CO)[C@H]2Cn3c(cccc3=O)[C@@H]1N2C(=O)C1CC1	0
Cc1ccc(S(=O)(=O)Nc2ccc3c(c2)C(=O)N([C@H](C)CO)C[C@H](C)[C@@H](CN(C)C(=O)Nc2ccccc2)O3)cc1	0

Screens: PubChem, Broad Institute
